Reference: ChEMBL document CHEMBL3621107, “Ring fusion strategy for synthesis and lead optimization of sulfur-substituted anthra[1,2-c][1,2,5]thiadiazole-6,11-dione derivatives as promising scaffold of antitumor agents” (Eur J Med Chem, 2015)

Legend:
Type in all cases: functional
[1] = Cytotoxicity against human colon cancer cells assessed as growth inhibition after 48 hrs by SRB assay; details: Cancer cell lines
Method in brief: (§1)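 Values come from the NCI-60 five-dose panel (0.01–100 µM). The subpanel MID is the mean GI50 over the lines of that tumour subpanel. The selectivity ratio is the full-panel MID divided by the subpanel MID; 3–6 is rated moderate and >6 high.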

[2] = tested on: HCT-116; assay: Cytotoxicity against human HCT116 cells after 48 hrs by SRB assay; details: HCT-116, 48 h; for CC50: read-out: LC50 (the source's name)
Method in brief: (§2)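 NCI-60 human tumour cell panel screen, second stage, run by the NCI Developmental Therapeutics Program. Compounds were tested at five concentrations (0.01, 0.1, 1, 10 and 100 μM). Percentage growth was plotted against log10 concentration for each cell line. GI50, TGI and LC50 were taken from these dose-response curves.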

[3] = tested on: SF-295; assay: Cytotoxicity against human SF295 cells after 48 hrs by SRB assay; details: SF-295, 48 h
Method in brief: (§3)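 Second-stage NCI-60 panel run by the NCI Developmental Therapeutics Program, covering nine tumour subpanels. Five concentrations were tested: 0.01, 0.1, 1, 10 and 100 μM. Percentage growth at each level was plotted against log10 drug concentration. GI50, TGI and LC50 were read from these dose-response curves. Subpanel MID values were divided into the full-panel MID to give selectivity ratios.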

[4] = Cytotoxicity against human melanoma cells assessed as growth inhibition after 48 hrs by SRB assay; details: Melanoma cell; method in brief: as §1
[5] = tested on: MDA-MB-435; assay: Cytotoxicity against human MDA-MB-435 cells after 48 hrs by SRB assay; details: MDA-MB-435, 48 h; method in brief: as §3
[6] = Cytotoxicity against human EKVX cells after 48 hrs by SRB assay; method in brief: as §2
[7] = Cytotoxicity against human ovarian cancer cells assessed as growth inhibition after 48 hrs by SRB assay; details: Cancer cell lines; method in brief: as §1
[8] = tested on: IGROV-1; assay: Cytotoxicity against human IGROV1 cells after 48 hrs by SRB assay; details: IGROV-1, 48 h; method in brief: as §2
[9] = tested on: K562; assay: Cytotoxicity against human K562 cells after 48 hrs by SRB assay; details: K562, 48 h; method in brief: as §2
[10] = tested on: HCC 2998; assay: Cytotoxicity against human HCC2998 cells after 48 hrs by SRB assay; details: HCC 2998, 48 h; method in brief: as §2
[11] = tested on: HL-60(TB); assay: Cytotoxicity against human HL-60(TB) cells after 48 hrs by SRB assay; details: HL-60, 48 h
Method in brief: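 NCI Developmental Therapeutics Program 60-cell-line screen, second stage: cells exposed to five concentrations (0.01, 0.1, 1, 10 and 100 μM). Growth is plotted against log10 concentration for each line, and GI50, TGI and LC50 are read from the dose-response curves.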

[12] = tested on: Malme-3M; assay: Cytotoxicity against human MALME-3M cells after 48 hrs by SRB assay; method in brief: as §2
[13] = Cytotoxicity against human CNS cancer cells assessed as growth inhibition after 48 hrs by SRB assay; details: Cancer cell lines
Method in brief: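 NCI-60 five-dose data (0.01–100 μM) were grouped by tumour subpanel. A subpanel mean (MID) of GI50 was computed for the CNS cancer lines. A selectivity ratio was obtained as full-panel MID divided by subpanel MID: 3–6 counts as moderate, >6 as high.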

[14] = tested on: NCI-H226; assay: Cytotoxicity against human NCI-H226 cells after 48 hrs by SRB assay; details: NCI-H226, 48 h; method in brief: as §3
[15] = Cytotoxicity against human non-small cell lung cancer cells assessed as growth inhibition after 48 hrs by SRB assay; details: Cancer cell lines; method in brief: as §1
[16] = tested on: SK-MEL-28; assay: Cytotoxicity against human SK-MEL-28 cells after 48 hrs by SRB assay; details: SK-MEL-28, 48 h; for CC50: read-out: LC50 (the source's name); method in brief: as §3
[17] = tested on: HCT-15; assay: Cytotoxicity against human HCT15 cells after 48 hrs by SRB assay; details: HCT-15, 48 h; method in brief: as §2
[18] = tested on: ACHN; assay: Cytotoxicity against human ACHN cells after 48 hrs by SRB assay; method in brief: as §2
[19] = tested on: SNB-19; assay: Cytotoxicity against human SNB19 cells after 48 hrs by SRB assay; details: SNB-19, 48 h; method in brief: as §3
[20] = tested on: SK-OV-3; assay: Cytotoxicity against human SKOV3 cells after 48 hrs by SRB assay; details: SK-OV-3, 48 h; method in brief: as §3
[21] = tested on: COLO 205; assay: Cytotoxicity against human COLO205 cells after 48 hrs by SRB assay; details: COLO 205, 48 h; method in brief: as §2
[22] = tested on: SK-MEL-5; assay: Cytotoxicity against human SK-MEL-5 cells after 48 hrs by SRB assay; details: SK-MEL-5, 48 h; method in brief: as §3
[23] = tested on: UO-31; assay: Cytotoxicity against human UO31 cells after 48 hrs by SRB assay; details: UO-31, 48 h
Method in brief: (§4)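 NCI-60 five-dose study run by NCI DTP at 0.01, 0.1, 1, 10 and 100 µM. Percentage growth at each level was plotted against log10 concentration for each line, and GI50, TGI and LC50 were read from the dose-response curves.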

[24] = tested on: NCI-H23; assay: Cytotoxicity against human NCI-H23 cells after 48 hrs by SRB assay; details: NCI-H23, 48 h; method in brief: as §3
[25] = tested on: UACC-62; assay: Cytotoxicity against human UACC62 cells after 48 hrs by SRB assay; details: UACC-62, 48 h; method in brief: as §4
[26] = tested on: NCI-H522; assay: Cytotoxicity against human NCI-H522 cells after 48 hrs by SRB assay; details: NCI-H522, 48 h; method in brief: as §3
[27] = Cytotoxicity against human leukemia cells assessed as growth inhibition after 48 hrs by SRB assay; details: Leukemia cell; method in brief: as §1
[28] = tested on: HOP-62; assay: Cytotoxicity against human HOP62 cells after 48 hrs by SRB assay; details: HOP-62, 48 h; method in brief: as §2

`O=C1c2ccccc2C(=O)c2c1cc(Sc1cccc(Cl)c1)c1nsnc21` gave a GI50 [1] of 10.5 µM, a GI50 [2] of 0.44 µM and a TGI [2] of 2.66 µM. For the same molecule, the CC50 [2] was 16.3 µM, the GI50 [3] was 7.84 µM and the LC50 [3] was 57.9 µM. The TGI [3] was 22.9 µM, the GI50 [4] was 1.56 µM and the GI50 [5] was 1.53 µM. For the same molecule, the LC50 [5] was 7.24 µM, the TGI [5] was 3.33 µM and the GI50 [6] was 16 µM. It also gave an LC50 [6] of 55 µM, a TGI [6] of 29.7 µM and a GI50 [7] of 1.52 µM. The GI50 [8] was 2.07 µM, the LC50 [8] was 26.7 µM and the TGI [8] was 5.37 µM. For the same molecule, the GI50 [9] was 2.41 µM, the LC50 [9] was over 100 µM and the TGI [9] was 7.27 µM. The GI50 [10] was 16.2 µM, the LC50 [10] was 62.1 µM and the TGI [10] was 31.7 µM. For the same molecule, the GI50 [11] was 2.51 µM, the LC50 [11] was over 100 µM and the TGI [11] was 6.71 µM. It also gave a GI50 [12] of 1.98 µM, an LC50 [12] of 6.85 µM and a TGI [12] of 3.68 µM. For the same molecule, the GI50 [13] was 4.47 µM, the GI50 [14] was 2.39 µM and the LC50 (concentration killing 50% of starting cells) [14] was 57.5 µM. The TGI [14] was 6.06 µM, the GI50 [15] was 5.84 µM and the GI50 [16] was 1.93 µM. The TGI [16] was 4.19 µM, the CC50 [16] was 9.09 µM and the GI50 [17] was 2.71 µM. It also gave an LC50 [17] of 47.1 µM, a TGI [17] of 11.3 µM and a GI50 [18] of 1.62 µM. It also gave an LC50 [18] of 6.63 µM, a TGI [18] of 3.27 µM and a GI50 [19] of 8.64 µM. It also gave an LC50 [19] of 47.1 µM, a TGI [19] of 21.2 µM and a GI50 [20] of 3.97 µM. It also gave an LC50 [20] of 34.8 µM, a TGI [20] of 12.1 µM and a GI50 [21] of 20 µM. For the same molecule, the LC50 [21] was 61.3 µM, the TGI [21] was 35 µM and the GI50 [22] was 0.99 µM. The LC50 [22] was 4.87 µM, the TGI [22] was 2.21 µM and the GI50 [23] was 1.78 µM. The LC50 [23] was 9.73 µM, the TGI [23] was 4.16 µM and the GI50 [24] was 1 µM. For the same molecule, the LC50 [24] was 22.8 µM, the TGI [24] was 3.58 µM and the GI50 [25] was 1.6 µM. It also gave an LC50 [25] of 6.54 µM, a TGI [25] of 3.26 µM and a GI50 [26] of 1.84 µM. It also gave an LC50 (concentration giving 50% net cell kill) [26] of 9.91 µM, a TGI [26] of 4.26 µM and a GI50 [27] of 1.59 µM. It also gave a GI50 [28] of 1.85 µM, an LC50 [28] of 8.81 µM and a TGI [28] of 4.04 µM.
In the case of `CC(C)Sc1cc2c(c3nsnc13)C(=O)c1ccccc1C2=O`, the GI50 [1] is reported as 4.94 µM, the GI50 [2] is reported as 0.29 µM and the TGI [2] is reported as 1.01 µM. For the same molecule, the CC50 [2] was 4.22 µM, the GI50 [3] was 1.88 µM and the LC50 [3] was 9.83 µM. It also gave a TGI [3] of 4.3 µM, a GI50 [4] of 1.12 µM and a GI50 [5] of 0.2 µM. The LC50 [5] was 0.74 µM, the TGI [5] was 0.39 µM and the GI50 [7] was 1.08 µM. The GI50 [8] was 0.96 µM, the LC50 [8] was 9.18 µM and the TGI [8] was 3.01 µM. The GI50 [9] was 0.26 µM, the LC50 [9] was 14.3 µM and the TGI [9] was 1.35 µM. The GI50 [10] was 3.46 µM, the LC50 [10] was 34.9 µM and the TGI [10] was 11.1 µM. The GI50 [11] was 0.23 µM, the LC50 [11] was 40.8 µM and the TGI [11] was 0.617 µM. It also gave a GI50 [12] of 1.12 µM, an LC50 [12] of 5.03 µM and a TGI [12] of 2.38 µM. The GI50 [13] was 1.79 µM, the GI50 [14] was 1.83 µM and the LC50 (concentration killing 50% of starting cells) [14] was 14.6 µM. It also gave a TGI [14] of 4.64 µM, a GI50 [15] of 1.81 µM and a GI50 [16] of 2.72 µM. For the same molecule, the TGI [16] was 5.99 µM, the CC50 [16] was 18.8 µM and the GI50 [17] was 1.69 µM. For the same molecule, the LC50 [17] was 40.4 µM, the TGI [17] was 6.91 µM and the GI50 [18] was 1.25 µM. It also gave an LC50 [18] of 8.5 µM, a TGI [18] of 3.26 µM and a GI50 [19] of 3.32 µM. It also gave an LC50 [19] of 36.3 µM, a TGI [19] of 13.1 µM and a GI50 [20] of 2.9 µM. The LC50 [20] was 36.9 µM, the TGI [20] was 12.6 µM and the GI50 [21] was 13.3 µM. For the same molecule, the LC50 [21] was 51 µM, the TGI [21] was 20.6 µM and the GI50 [22] was 1.29 µM. It also gave an LC50 [22] of 5.23 µM, a TGI [22] of 2.6 µM and a GI50 [23] of 1.16 µM. The LC50 [23] was 11.9 µM, the TGI [23] was 3.56 µM and the GI50 [24] was 0.56 µM. For the same molecule, the LC50 [24] was 8.48 µM, the TGI [24] was 2.58 µM and the GI50 [25] was 1.35 µM. The LC50 [25] was 5.26 µM, the TGI [25] was 2.67 µM and the GI50 [26] was 2.38 µM. For the same molecule, the LC50 (concentration giving 50% net cell kill) [26] was 9.96 µM, the TGI [26] was 4.87 µM and the GI50 [27] was 0.25 µM. For the same molecule, the GI50 [28] was 2.1 µM, the LC50 [28] was 24.2 µM and the TGI [28] was 6.53 µM.
